These results are taken from ChEMBL document CHEMBL3868583, “6-Aryl substituted 4-(4-cyanomethyl) phenylamino quinazolines as a new class of isoform-selective PI3K-alpha inhibitors” (Eur J Med Chem, 2016).

The nature of data set [1]: Downregulation of PI3Kalpha expression in human MCF7 cells at 30 uM by Western blot analysis. It counts as functional, cell-based. The gist of the method:
(§1)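 MCF-7 or PC-3 cells (2 × 10^6) treated with compound, lysed (1 × 10^6 cells) in cold NP-40 buffer with protease inhibitors 30 min on ice, 12,000 g 10 min 4 °C. 50 µg protein per lane on SDS-PAGE, PVDF transfer, 5% milk block, primary antibody 2 h, HRP secondary 1 h, ECL on film; β-actin internal control.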

A short description of data set [2]: Downregulation of PI3Kgamma expression in human MCF7 cells at 30 uM by Western blot analysis. The format is functional, cell-based. The gist of the method:
as §1

Data set [3] has as its system MCF7. Put plainly: Induction of cell cycle arrest in human MCF7 cells assessed as accumulation at S phase at 10 uM after 24 hrs by propidium iodide-staining based FACS analysis (reference value: 30 %). It counts as functional. The method in brief: (§2)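 MCF-7 or PC-3 cells treated at indicated concentrations for 24 h, pelleted, PBS-washed, fixed in ice-cold 70% ethanol overnight at 4 °C. RNase 0.2 mg/mL 1 h at 37 °C, propidium iodide 10 µg/mL 30 min dark. 10,000 events (FL2-A vs FL2-W) by flow cytometry; fractions in apoptosis/sub-G1, G1, S, G2-M.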
In general terms: Flow cytometry measures light scatter and fluorescence of single cells or particles in a stream.

Data set [4] concerns MCF7. Put plainly: Induction of cell cycle arrest in human MCF7 cells assessed as apoptotic cells at 10 uM after 24 hrs by propidium iodide-staining based FACS analysis (reference value: 8 %). The format is functional. The gist of the method:
as §2

The subject of data set [5] is MCF7. In words: Induction of apoptosis in human MCF7 cells assessed as loss of mitochondrial membrane potential at 20 uM after 24 hrs by rhodamine-123-staining based FACS analysis (reference value: 7 % ). It counts as functional. The method in brief: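 Cells (MCF-7 or PC-3) exposed to indicated concentrations for 24 h; rhodamine-123 (5 µM) added 1 h before end. Cells collected, PBS-washed; fluorescence of 10,000 events read in FL-1 by flow cytometry, loss of mitochondrial potential scored as decreased intensity.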

Data set [6] concerns Mus musculus. In words: Toxicity in Swiss mouse implanted with Swiss mouse EAC cells assessed as body weight at 25 mg/kg, ip administered for 1 to 9 days measured on day 1 (reference value: 22.8 g). The format is organism-based, Ehrlich. As to conditions: in vivo.
For data set [7], the system named is Mus musculus. Put plainly: Toxicity in Swiss mouse implanted with Swiss mouse EAC cells assessed as body weight at 25 mg/kg, ip administered for 1 to 9 days measured on day 9 (reference value: 27.7 g). The conditions noted are these: in vivo. It counts as organism-based, Ehrlich.
Data set [8] concerns Mus musculus. In words: Toxicity in Swiss mouse implanted with Swiss mouse EAC cells assessed as body weight at 25 mg/kg, ip administered for 1 to 9 days measured on day 12 (reference value: 28.4 g). It counts as organism-based, Ehrlich. As to conditions: in vivo.
Data set [9] relates to Mus musculus. In words: Toxicity in Swiss mouse implanted with Swiss mouse EAT cells assessed as body weight at 25 mg/kg, ip administered for 1 to 9 days measured on day 5 (reference value: 22.6 g). It counts as organism-based. As to conditions: in vivo.
In data set [10] the test system is Mus musculus. In words: Toxicity in Swiss mouse implanted with Swiss mouse EAT cells assessed as body weight at 15 mg/kg, ip administered for 1 to 9 days measured on day 13 (reference value: 24.1 g). The format is organism-based. As to conditions: in vivo.
The test system of data set [11] is Mus musculus. Put plainly: Toxicity in Swiss mouse implanted with Swiss mouse EAT cells assessed as body weight at 25 mg/kg, ip administered for 1 to 9 days measured on day 13 (reference value: 24.1 g). It counts as organism-based. The conditions noted are these: in vivo.
A short description of data set [12]: Anticancer activity against Swiss mouse EAT cells implanted in Swiss mouse assessed as tumor growth inhibition at 25 mg/kg, ip administered for 1 to 9 days measured on day 13 relative to control. The conditions noted are these: read-out: TGI. It counts as functional. The method in brief: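 Solid tumor: 1 × 10^7 EAC cells (harvested from 8-10 day ascitic Swiss mice) injected intramuscularly into right thigh of male Swiss mice, day 0; randomized next day (n=7 treated, 10 control). Dosing i.p. days 1-9; saline 0.2 ml control, 5-FU 22 mg/kg reference.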

Data set [13] concerns the target Phosphatidylinositol 4,5-bisphosphate 3-kinase catalytic subunit beta isoform (Homo sapiens, UniProt P42338). Put plainly: Inhibition of PI3Kbeta (unknown origin) using diC8 PIP2 as substrate up to 20 uM after 60 mins by ADP-glo assay.
Data set [14] in a line: Downregulation of PI3Kgamma expression in human PC3 cells at 30 uM by Western blot analysis. It counts as functional, cell-based. As to conditions: PC-3. The gist of the method:
as §1
Background: A western blot detects proteins with antibodies after separation by electrophoresis.

A short description of data set [15]: Downregulation of PI3Kdelta expression in human PC3 cells at 30 uM by Western blot analysis. The conditions noted are these: PC-3. It counts as functional, cell-based. The method in brief:
as §1

Data set [16] addresses Phosphatidylinositol 4,5-bisphosphate 3-kinase catalytic subunit alpha isoform (Homo sapiens, UniProt P42336). Put plainly: Inhibition of PI3Kalpha in human PC3 cells assessed as suppression of akt phosphorylation at Ser-473 residue at 30 uM Western blot analysis. The format is cell-based. As to conditions: PC-3.
Data set [17] relates to PC-3. Put plainly: Induction of cell cycle arrest in human PC3 cells assessed as accumulation at G1 phase at 10 uM after 24 hrs by propidium iodide-staining based FACS analysis (reference value: 39 %). It counts as functional. The method in brief:
as §2

Data set [18] concerns PC-3. Put plainly: Induction of cell cycle arrest in human PC3 cells assessed as apoptotic cells at 20 uM after 24 hrs by propidium iodide-staining based FACS analysis (reference value: 2 %). It counts as functional. The gist of the method:
(§3)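 PC-3 cells exposed 24 h at indicated concentrations, pelleted, fixed overnight in ice-cold 70% ethanol at 4 °C, RNase 0.2 mg/mL at 37 °C 1 h, propidium iodide 10 µg/mL 30 min in dark; 10,000 events acquired (FL2-A vs FL2-W); DNA histograms modelled for apoptotic (sub-G1), G1, S and G2-M fractions.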

The subject of data set [19] is PC-3. In words: Induction of cell cycle arrest in human PC3 cells assessed as accumulation at G2 phase at 20 uM after 24 hrs by propidium iodide-staining based FACS analysis (reference value: 17 %). The format is functional. The gist of the method:
as §2

The test system of data set [20] is PC-3. Put plainly: Induction of cell cycle arrest in human PC3 cells assessed as apoptotic cells at 30 uM after 24 hrs by propidium iodide-staining based FACS analysis (reference value: 2 %). The format is functional. The method in brief: as §3
Data set [21] concerns PC-3. In words: Induction of cell cycle arrest in human PC3 cells assessed as accumulation at S phase at 30 uM after 24 hrs by propidium iodide-staining based FACS analysis (reference value: 44 %). It counts as functional. The gist of the method: as §3
Data set [22] has as its system Mus musculus. In words: Toxicity in Swiss mouse implanted with Swiss mouse EAC cells assessed as body weight at 70 mg/kg, ip administered for 1 to 9 days measured on day 5 (reference value: 26.2 g). It counts as organism-based, Ehrlich. The conditions noted are these: in vivo.
For data set [23], the system named is Mus musculus. In words: Toxicity in Swiss mouse implanted with Swiss mouse EAC cells assessed as body weight at 70 mg/kg, ip administered for 1 to 9 days measured on day 9 (reference value: 27.7 g). It counts as organism-based, Ehrlich. The conditions noted are these: in vivo.
The nature of data set [24]: Anticancer activity against Swiss mouse EAC cells implanted in Swiss mouse assessed as tumor growth inhibition at 70 mg/kg, ip administered for 1 to 9 days measured on day 12 relative to control. It counts as functional. The conditions noted are these: Ehrlich, read-out: TGI. The method in brief: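 Swiss mice given 1 × 10^7 EAC cells i.p. on day 0, randomized next day (treated n=7, control n=10). Compound given i.p. days 1-9; saline control (0.2 ml i.p.), 5-fluorouracil 20 mg/kg i.p. reference. Sacrificed day 12; ascitic fluid collected; % TGI from total peritoneal tumor cell count versus control.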

Chain of Phosphatidylinositol 4,5-bisphosphate 3-kinase catalytic subunit beta isoform (P42338 whole entry, looked up, canonical isoform): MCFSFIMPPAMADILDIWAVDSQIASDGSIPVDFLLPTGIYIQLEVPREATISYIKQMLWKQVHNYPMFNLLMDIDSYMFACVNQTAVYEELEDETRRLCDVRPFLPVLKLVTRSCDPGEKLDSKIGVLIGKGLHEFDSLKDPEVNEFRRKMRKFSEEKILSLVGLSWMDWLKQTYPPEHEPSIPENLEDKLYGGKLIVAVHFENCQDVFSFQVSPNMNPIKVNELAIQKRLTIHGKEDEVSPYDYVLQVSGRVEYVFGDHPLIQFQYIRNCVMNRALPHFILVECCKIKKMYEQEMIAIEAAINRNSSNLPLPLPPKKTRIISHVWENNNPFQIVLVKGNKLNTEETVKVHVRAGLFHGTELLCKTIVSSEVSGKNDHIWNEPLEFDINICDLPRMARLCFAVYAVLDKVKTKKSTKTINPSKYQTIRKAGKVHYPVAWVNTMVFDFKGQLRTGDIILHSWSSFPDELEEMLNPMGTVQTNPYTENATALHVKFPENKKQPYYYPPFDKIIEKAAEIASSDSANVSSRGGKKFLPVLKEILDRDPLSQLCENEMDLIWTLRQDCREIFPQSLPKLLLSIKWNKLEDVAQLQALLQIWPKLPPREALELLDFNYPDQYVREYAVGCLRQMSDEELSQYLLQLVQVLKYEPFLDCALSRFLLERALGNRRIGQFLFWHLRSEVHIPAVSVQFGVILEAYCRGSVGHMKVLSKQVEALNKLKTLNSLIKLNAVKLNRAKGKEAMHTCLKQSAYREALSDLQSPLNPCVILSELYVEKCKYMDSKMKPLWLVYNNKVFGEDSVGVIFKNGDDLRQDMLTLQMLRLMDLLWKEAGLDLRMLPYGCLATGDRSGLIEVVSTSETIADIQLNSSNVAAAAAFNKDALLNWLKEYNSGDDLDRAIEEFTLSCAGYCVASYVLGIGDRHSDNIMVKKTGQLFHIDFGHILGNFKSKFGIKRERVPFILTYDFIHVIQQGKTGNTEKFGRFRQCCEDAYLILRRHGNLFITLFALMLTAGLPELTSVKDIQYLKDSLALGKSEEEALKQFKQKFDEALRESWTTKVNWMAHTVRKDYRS
Chain of Phosphatidylinositol 4,5-bisphosphate 3-kinase catalytic subunit alpha isoform (P42336 whole entry, canonical isoform): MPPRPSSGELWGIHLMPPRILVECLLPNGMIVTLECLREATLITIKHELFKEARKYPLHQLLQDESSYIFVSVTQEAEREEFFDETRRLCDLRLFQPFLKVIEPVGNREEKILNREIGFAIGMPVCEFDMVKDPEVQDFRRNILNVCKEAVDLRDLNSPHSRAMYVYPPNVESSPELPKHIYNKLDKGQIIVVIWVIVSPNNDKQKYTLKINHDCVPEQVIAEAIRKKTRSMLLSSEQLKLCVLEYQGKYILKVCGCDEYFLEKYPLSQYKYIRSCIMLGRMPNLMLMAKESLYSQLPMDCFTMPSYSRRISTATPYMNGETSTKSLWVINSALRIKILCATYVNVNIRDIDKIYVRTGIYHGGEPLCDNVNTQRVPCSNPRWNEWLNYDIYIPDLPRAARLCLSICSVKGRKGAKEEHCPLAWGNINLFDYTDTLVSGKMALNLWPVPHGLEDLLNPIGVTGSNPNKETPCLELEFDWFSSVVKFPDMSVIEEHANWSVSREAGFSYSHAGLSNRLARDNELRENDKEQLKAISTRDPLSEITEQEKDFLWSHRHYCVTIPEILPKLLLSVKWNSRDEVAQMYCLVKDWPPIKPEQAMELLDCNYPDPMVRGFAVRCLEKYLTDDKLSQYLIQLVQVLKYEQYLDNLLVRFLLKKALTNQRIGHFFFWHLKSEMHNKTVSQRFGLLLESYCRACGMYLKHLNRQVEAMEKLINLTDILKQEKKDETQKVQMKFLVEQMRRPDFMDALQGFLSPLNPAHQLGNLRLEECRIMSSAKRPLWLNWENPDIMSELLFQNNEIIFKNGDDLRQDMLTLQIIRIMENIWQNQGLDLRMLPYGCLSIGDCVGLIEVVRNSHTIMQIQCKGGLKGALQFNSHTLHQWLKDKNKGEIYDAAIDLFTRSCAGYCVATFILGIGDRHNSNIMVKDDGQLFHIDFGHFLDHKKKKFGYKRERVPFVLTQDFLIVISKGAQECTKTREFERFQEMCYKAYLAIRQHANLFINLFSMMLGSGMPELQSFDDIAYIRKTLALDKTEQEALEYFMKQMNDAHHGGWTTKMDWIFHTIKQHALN

`N#CCc1ccc(Nc2ncnc3ccc(-c4ccc5[nH]ccc5c4)cc23)cc1`: the Activity in data set [1] came to 44%; in data set [2], 6%; in the data set with MCF7 [3], 40%; in the data set with MCF7 [4] it was 7%; in the data set on MCF7 [5] it was 15%; with Mus musculus [6], 20.57 g. Also, the Activity was found to be 22.57 g in the data set on Mus musculus [7]; 23.8 g in the data set with Mus musculus [8]; 20.61 g in the data set on Mus musculus [9]; 22.57 g in the data set with Mus musculus [10]; 21.81 g with Mus musculus [11]. Also, the inhibition in vivo at 25 mg/kg in data set [12] was determined as 36.5%.

As usually defined, the inhibition is the share of the control response that was lost under treatment. In the case of `N#CCc1ccc(Nc2ncnc3ccc(-c4cncc5ccccc45)cc23)cc1`, the inhibition in [13] was determined as 0%; in data set [16], 50%. In addition, the Activity in [14] amounted to 20%; in [15] it was 32%; in the data set with PC-3 [17], 44%; in the data set on PC-3 [18], 10%; with PC-3 [19], 9%; in the data set with PC-3 [20], 25%. The Activity with PC-3 [21] is 46%; with Mus musculus [22], 23 g; with Mus musculus [23], 23.71 g. Also, the inhibition in vivo at 70 mg/kg in data set [24] turned out to be 25.8%.
